Results from ChEMBL document CHEMBL1139976, “Liver X receptor antagonists with a phthalimide skeleton derived from thalidomide-related glucosidase inhibitors” (Bioorg Med Chem Lett, 2007).
The source made the active and inactive calls. The calls are words filed in the database; no cut-off is given here.

Tests used:
[1] = molecular target: T1, Oxysterols receptor LXR-alpha (Homo sapiens) (UniProt Q13133); assay: Antagonist activity at human recombinant LXRalpha expressed in HEK293 cells assessed as inhibition of T0901317-induced transcriptional activation at 100 uM by luciferase assay; format: functional, cell-based
T1 sequence (whole entry): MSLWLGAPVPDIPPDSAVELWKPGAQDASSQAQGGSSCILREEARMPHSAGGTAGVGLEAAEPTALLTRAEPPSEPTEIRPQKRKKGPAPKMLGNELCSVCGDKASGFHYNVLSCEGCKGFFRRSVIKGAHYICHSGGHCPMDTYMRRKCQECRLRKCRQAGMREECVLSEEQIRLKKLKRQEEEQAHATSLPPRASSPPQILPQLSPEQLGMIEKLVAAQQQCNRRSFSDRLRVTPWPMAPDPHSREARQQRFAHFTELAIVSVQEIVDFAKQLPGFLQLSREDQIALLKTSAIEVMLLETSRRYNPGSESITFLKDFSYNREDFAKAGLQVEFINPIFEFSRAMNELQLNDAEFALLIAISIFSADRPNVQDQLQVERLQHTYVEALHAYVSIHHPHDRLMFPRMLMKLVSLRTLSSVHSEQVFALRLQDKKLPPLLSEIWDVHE
Method in brief: (§1)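 GAL4 DNA-binding domain fused to human LXR (alpha or beta) as receptor plasmid, TK-MH100x4-LUC reporter, and CMX beta-galactosidase for normalization. HEK293 cells in DMEM with 5% FBS, 37 °C, 5% CO2. Transfected by calcium phosphate coprecipitation. Compounds added 8 h post-transfection together with 0.1 µM T0901317, whose response alone was set as 100%. Luciferase read on a luminometer. Three repeats, normalized averages.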

[2] = Inhibition of alpha glucosidase; set-up: species or system Homo sapiens
Method in brief: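 The enzyme (25 mU/mL) was preincubated with a range of compound concentrations in 10 mM phosphate buffer, pH 7.2, at 37 °C for 10 min. p-Nitrophenyl-alpha-D-glucopyranoside was then added to 0.16 mM final and incubated 30 min at 37 °C. The reaction was basified with 0.5 M Na2CO3 and released p-nitrophenol read at 400 nm. IC50 values were derived.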

[3] = molecular target: T2, Oxysterols receptor LXR-beta (Homo sapiens) (UniProt P55055); assay: Antagonist activity at human recombinant LXRbeta expressed in HEK293 cells assessed as inhibition of T0901317-induced transcriptional activation at 100 uM by luciferase assay; format: functional, cell-based; method in brief: as §1
T2 sequence (whole entry): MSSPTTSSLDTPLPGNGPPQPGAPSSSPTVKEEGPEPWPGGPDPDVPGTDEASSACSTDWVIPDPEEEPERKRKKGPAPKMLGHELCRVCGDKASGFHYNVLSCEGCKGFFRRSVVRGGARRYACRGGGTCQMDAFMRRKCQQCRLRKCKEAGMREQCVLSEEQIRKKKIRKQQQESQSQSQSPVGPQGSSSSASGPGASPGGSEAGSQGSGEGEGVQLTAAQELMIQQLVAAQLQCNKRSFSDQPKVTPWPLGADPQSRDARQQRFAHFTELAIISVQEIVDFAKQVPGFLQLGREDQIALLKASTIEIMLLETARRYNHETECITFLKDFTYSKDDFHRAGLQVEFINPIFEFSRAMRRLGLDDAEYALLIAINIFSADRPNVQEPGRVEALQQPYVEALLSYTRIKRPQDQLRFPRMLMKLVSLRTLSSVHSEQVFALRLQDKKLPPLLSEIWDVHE

HEK293 = assay: Cytotoxicity against HEK293 cells at 100 uM; format: cell-based; conditions: human, hek293, 100 µM
Homo sapiens [4] = species on record: Homo sapiens; assay: Inhibition of dipeptidylpeptidase 4
Homo sapiens [5] = species on record: Homo sapiens; assay: Inhibition of maltase
[6] = molecular target: T3, Oxysterols receptor LXR-alpha (Homo sapiens, UniProt Q13133); assay: Antagonist activity at human recombinant LXRalpha expressed in HEK293 cells assessed as inhibition of T0901317-induced transcriptional activation by luciferase assay; format: functional, cell-based
T3 sequence (Q13133 whole entry): T1 sequence (whole entry)

[7] = molecular target: T4, Oxysterols receptor LXR-beta (Homo sapiens, UniProt P55055); assay: Antagonist activity at human recombinant LXRbeta expressed in HEK293 cells assessed as inhibition of T0901317-induced transcriptional activation by luciferase assay; format: functional, cell-based
T4 sequence (P55055 whole entry): T2 sequence (whole entry)

SMILES	inhibition [1]	IC50 [2]	inhibition [3]	also measured
O=C1c2c(Cl)c(Cl)c(Cl)c(Cl)c2C(=O)N1CCc1ccccc1	38%	6 µM	38%	–
O=C1c2c(Cl)c(Cl)c(Cl)c(Cl)c2C(=O)N1Cc1ccccc1	60%	10.9 µM	51%	–
O=C1c2c(Cl)c(Cl)c(Cl)c(Cl)c2C(=O)N1CCCCCCCCCCc1ccccc1	–	6.8 µM	–	Activity [1]: inactive; Activity [3]: inactive
O=C1c2c(Cl)c(Cl)c(Cl)c(Cl)c2C(=O)N1c1ccccc1	–	2.6 µM	–	Activity [1]: inactive; Activity [3]: inactive
O=C1c2ccc(Cl)cc2C(=O)N1CCCCc1ccccc1	66%	–	45%	–
O=C1c2c(Cl)c(Cl)c(Cl)c(Cl)c2C(=O)N1CCCCc1ccccc1	53%	2 µM	49%	–
CC(C)c1cccc(C(C)C)c1N1C(=O)c2ccccc2C1=S	94%	8 µM	92%	Activity (HEK293): 73%; Activity (Homo sapiens [4]): Active; Activity (Homo sapiens [5]): Active
O=C1c2c(Cl)c(Cl)c(Cl)c(Cl)c2C(=O)N1CCCCCc1ccccc1	42%	3.5 µM	3%	–
CC(C)c1cccc(C(C)C)c1N1C(=O)c2c(Cl)c(Cl)c(Cl)c(Cl)c2C1=O	61%	2.4 µM	49%	–
O=C1c2c(Cl)c(Cl)c(Cl)c(Cl)c2C(=O)N1CCCc1ccccc1	59%	4.5 µM	52%	–
O=C1c2cc(Cl)c(Cl)cc2C(=O)N1CCCCc1ccccc1	50%	–	35%	–
CCCCCCc1ccccc1N1C(=O)c2ccccc2C1=O	–	24.7 µM	–	IC50 [6]: 13 µM; IC50 [7]: 65 µM; Activity (HEK293): 57%; Activity (Homo sapiens [4]): inactive; Activity (Homo sapiens [5]): inactive
O=C1c2ccccc2C(=O)N1c1ccccc1CCc1ccccc1	–	16.2 µM	–	Activity (HEK293): 48%; Activity (Homo sapiens [4]): inactive; Activity (Homo sapiens [5]): inactive
